Activity calls are given as the source filed them. The rule behind the calls is not given here.
How the values were obtained:
[1] = Permeability at 5 to 10 uM at pH 4, 6.8 and 8 by PAMPA; details: pH 4, 6.8, 8, 10 µM
[2] = tested on: Mus musculus; experiment: Reduction in glucose excursion in C57BL/6 mouse at 10 mg/kg, iv administered 30 mins before glucose challenge measured at 2 hrs postdose by oral glucose tolerance test; format: functional, C57BL6; set-up: scale not given: the % may be the effect or the level left
Procedure, shortened: (§1)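 Normal C57BL6 mice, compound given IV at 10 mg/kg. Oral glucose at 1 g/kg 30 min after dosing. Plasma glucose read by glucose meter at 0 h and at 0.5, 1, 2 and 4 h post-dose. Reported as % reduction from vehicle control at the stated time, with significance at p < 0.05 or the p-value given.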

[3] = Metabolic stability in human liver microsomes assessed as half life; format: ADME, Microsome
Procedure, shortened: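 Compound incubated at 1 μM with human liver microsomes plus selected cofactors (NADPH, UDPGA); clearance followed at 4 time points as % test compound remaining, giving half-life.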

[4] = biological target: T1, Hexokinase-4 (Homo sapiens) (UniProt P35557); experiment: Activation of His-tagged human recombinant liver glucokinase expressed in Escherichia coli BL21 (DE3) assessed as drug level required for half-maximal activation; format: single protein
T1 sequence (whole entry): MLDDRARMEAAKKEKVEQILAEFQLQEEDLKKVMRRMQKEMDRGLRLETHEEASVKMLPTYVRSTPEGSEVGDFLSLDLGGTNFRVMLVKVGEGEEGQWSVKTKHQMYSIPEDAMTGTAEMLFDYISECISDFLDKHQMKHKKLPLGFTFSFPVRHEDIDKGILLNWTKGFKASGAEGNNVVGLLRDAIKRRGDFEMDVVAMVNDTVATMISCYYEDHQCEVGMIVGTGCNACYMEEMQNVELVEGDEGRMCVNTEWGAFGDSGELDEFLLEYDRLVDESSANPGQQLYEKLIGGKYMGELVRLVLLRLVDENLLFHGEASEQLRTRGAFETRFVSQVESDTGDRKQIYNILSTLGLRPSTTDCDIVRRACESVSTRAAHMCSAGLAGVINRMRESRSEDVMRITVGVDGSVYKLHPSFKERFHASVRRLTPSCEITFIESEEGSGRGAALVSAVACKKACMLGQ
Procedure, shortened: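 Recombinant human liver GK (aa 17-466), His-tagged, expressed in E. coli BL21 Star (DE3), nickel affinity purified, tag cleaved (GPGSM left), then anion exchange and gel filtration to >95%.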

[5] = tested on: Mus musculus; experiment: Reduction in glucose excursion in C57BL/6 mouse at 50 mg/kg, po in water administered 30 mins before glucose challenge measured at 0.5 hr postdose by oral glucose tolerance test; format: functional, C57BL6; set-up: scale not given: the % may be the effect or the level left
Procedure, shortened: as §1, with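 “mice dosed by oral gavage” for “mice, compound given IV”, “50 mg/kg, with water as vehicle.” for “10 mg/kg.”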

[6] = AUC (0 to 24 hrs) in C57BL/6 mouse liver at 60 mg/kg; format: ADME, organism-based, C57BL6; set-up: time < 24 hr, dose 60 mg/kg
Procedure, shortened: (§2)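 Normal male-unspecified C57BL6 mice given a single 60 mg/kg dose; plasma, liver, pancreas and muscle sampled over 0-24 h, 3 animals with samples pooled for analysis; Cmax (μM) and AUC0-24h (μM*h) of parent drug reported.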

[7] = tested on: Mus musculus; experiment: Antidiabetic activity in high fat diet-induced obese C57BL/6 type 2 diabetes mouse model assessed as improvement of insulin sensitivity at 30 to 100 mg/kg, po administered QD for 4 weeks by intravenous glucose tolerance test; format: functional, organism-based; details: C57BL6
Procedure, shortened: (§3)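 Male C57BL6 mice kept on high fat diet dosed orally once daily with vehicle (dH2O) or compound at 30 to 100 mg/kg. Intravenous glucose tolerance test then run; plasma glucose excursion and plasma insulin AUC (0-120 min) calculated; n = 8 mice/group, mean ± SEM, p < 0.05 vs vehicle.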

[8] = Cmax in C57BL/6 mouse liver at 60 mg/kg; format: ADME, organism-based, C57BL6; set-up: dose 60 mg/kg
Procedure, shortened: as §2

[9] = tested on: Mus musculus; experiment: Antidiabetic activity in high fat diet-induced obese C57BL/6 type 2 diabetes mouse model assessed as reduction of glucose output from liver at 30 to 100 mg/kg, po administered QD for 4 weeks by intravenous glucose tolerance test; format: functional, organism-based; details: C57BL6
Procedure, shortened: as §3

[10] = tested on: Mus musculus; experiment: Antidiabetic activity in po dosed high fat diet-induced obese C57BL/6 type 2 diabetes mouse model assessed as decrease in glucose excursion administered QD for 4 weeks by intravenous glucose tolerance test; format: functional, organism-based; details: C57BL6
Procedure, shortened: as §3

[11] = Cmax in C57BL/6 mouse pancreas at 60 mg/kg; format: ADME, organism-based, C57BL6; set-up: dose 60 mg/kg
Procedure, shortened: as §2

[12] = AUC (0 to 24 hrs) in C57BL/6 mouse plasma at 60 mg/kg; format: ADME, organism-based, C57BL6; set-up: time < 24 hr, dose 60 mg/kg
Procedure, shortened: as §2

[13] = tested on: Mus musculus; experiment: Antidiabetic activity in high fat diet-induced obese C57BL/6 type 2 diabetes mouse model assessed as increase in plasma insulin AUC at 100 mg/kg, po administered QD for 4 weeks by intravenous glucose tolerance test; format: functional, organism-based; set-up: dose 100 mg/kg; details: C57BL6
Procedure, shortened: as §3

[14] = Cmax in C57BL/6 mouse plasma at 60 mg/kg; format: ADME, organism-based, C57BL6; set-up: dose 60 mg/kg
Procedure, shortened: as §2

[15] = AUC (0 to 24 hrs) in C57BL/6 mouse muscle at 60 mg/kg; format: ADME, organism-based, C57BL6, Muscle tissue; set-up: time < 24 hr, dose 60 mg/kg
Procedure, shortened: as §2

[16] = tested on: Mus musculus; experiment: Antidiabetic activity in high fat diet-induced obese C57BL/6 type 2 diabetes mouse model assessed as improvement of glucose uptake at 30 to 100 mg/kg, po administered QD for 4 weeks by intravenous glucose tolerance test; format: functional, organism-based; details: C57BL6
Procedure, shortened: as §3

[17] = AUC (0 to 24 hrs) in C57BL/6 mouse pancreas at 60 mg/kg; format: ADME, organism-based, C57BL6; set-up: time < 24 hr, dose 60 mg/kg
Procedure, shortened: as §2

[18] = tested on: Mus musculus; experiment: Antidiabetic activity in high fat diet-induced obese C57BL/6 type 2 diabetes mouse model assessed as increase in plasma insulin AUC at 30 mg/kg, po administered QD for 4 weeks by intravenous glucose tolerance test; format: functional, organism-based; set-up: dose 30 mg/kg; details: C57BL6
Procedure, shortened: as §3

[19] = Cmax in C57BL/6 mouse muscle at 60 mg/kg; format: ADME, organism-based, C57BL6, Muscle tissue; set-up: dose 60 mg/kg
Procedure, shortened: as §2

Structure (SMILES) | logPm [1] | Activity [2] | half-life [3] | Activity [4] | Activity [5] | AUC(0-t) at 24 h [6] | Activity [7] | Cmax [8] | Activity [9] | Activity [10] | Cmax [11] | AUC(0-t) at 24 h [12] | Activity [13] | Cmax [14] | AUC(0-t) at 24 h [15] | Activity [16] | AUC(0-t) at 24 h [17] | Activity [18] | Cmax [19]
COc1ccc2nc(NC(=O)C(CC3CCCC3)c3ccc(S(=O)(=O)N4CCNCC4)cc3)sc2n1.Cl (stereo not given) | -4.9 | 26% | < 1.5 min | 50 nM | 22% | – | – | – | – | – | – | – | – | – | – | – | – | – | –
COc1ccc2nc(NC(=O)[C@H](CC3CCCC3)c3ccc(S(=O)(=O)N4CCN(C)CC4)cc3)sc2n1 | – | – | – | 23 nM | – | 511 µM·h | Active | 44.5 µM | Active | Dose-dependent effect | 218 µM | 52.4 µM·h | inactive | 4.3 µM | 167 µM·h | Active | 3230 µM·h | inactive | 34.6 µM

Reference: ChEMBL document CHEMBL1155225, “Investigation of functionally liver selective glucokinase activators for the treatment of type 2 diabetes” (J Med Chem, 2009)
